Data reported in ChEMBL document CHEMBL1799919, “Design, synthesis, biological evaluation, and structure-activity relationships of substituted phenyl 4-(2-oxoimidazolidin-1-yl)benzenesulfonates as new tubulin inhibitors mimicking combretastatin A-4” (J Med Chem, 2011).
The source made the active and inactive calls. The rule behind the calls is not given here.

Columns and labels:
CHO = experiment: Antiproliferative activity against CHO cells after 48 hrs by sulforhodamine B assay; format: functional, cell-based; settings: Cricetulus griseus
K562 = experiment: Antiproliferative activity against human K562 cells after 48 hrs by sulforhodamine B assay; format: functional, cell-based; settings: K562, 48 h
L1210 = experiment: Antiproliferative activity against mouse L1210 cells after 48 hrs by sulforhodamine B assay; format: functional, cell-based; settings: L1210, 48 h
[1] = Antiproliferative activity against mouse P388D1 cells after 48 hrs by sulforhodamine B assay; format: functional, cell-based; settings: P388D1, 48 h
[2] = Antiproliferative activity against mouse B16F0 cells after 48 hrs by sulforhodamine B assay; format: functional, cell-based; settings: B16F0, 48 h
DU-145 = experiment: Antiproliferative activity against human DU145 cells after 48 hrs by sulforhodamine B assay; format: functional, cell-based; settings: DU-145, 48 h
HT-1080 = experiment: Antiproliferative activity against human HT1080 cells after 48 hrs by sulforhodamine B assay; format: functional, cell-based; settings: HT-1080, 48 h
MDA-MB-231 [3] = experiment: Antiproliferative activity against human MDA-MB-231 cells after 48 hrs by sulforhodamine B assay; format: functional, cell-based; settings: MDA-MB-231, 48 h
SK-OV-3 = experiment: Antiproliferative activity against human SKOV3 cells after 48 hrs by sulforhodamine B assay; format: functional, cell-based; settings: SK-OV-3, 48 h
CCRF-CEM = experiment: Antiproliferative activity against human CEM cells after 48 hrs by sulforhodamine B assay; format: functional, cell-based
CHO-TAX 5-6 [4] = experiment: Antiproliferative activity against paclitaxel-resistant CHO-TAX 5-6 cells after 48 hrs by sulforhodamine B assay; format: functional, cell-based; settings: Cricetulus griseus, CHO-TAX 5-6, 48 h
CHO-TAX 5-6 [5] = experiment: Resistant ratio of IC50 for paclitaxel-resistant CHO-TAX 5-6 cells to IC50 for CHO cells; format: functional, Cricetulus griseus
Procedure, shortened: (§1)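 Ratio of the IC50 in the resistant line (CEM-VLB, CHO-TAX 5-6 or CHO-VV 3-2) to the IC50 in its parental line (CEM or CHO).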

[6] = Antiproliferative activity against multidrug-resistant human CEM/VLB cells after 48 hrs by sulforhodamine B assay; format: functional
CEM-VLB = experiment: Resistant ratio of IC50 for multidrug-resistant human CEM-VLB cells to IC50 for human CEM cells; format: functional; procedure, shortened: as §1
CHO-VV 3-2 = experiment: Antiproliferative activity against colchicine- and vinblastine-resistant CHO-VV 3-2 cells after 48 hrs by sulforhodamine B assay; settings: Cricetulus griseus, CHO-VV 3-2, 48 h
HT-29 = experiment: Antiproliferative activity against human HT-29 cells after 48 hrs by sulforhodamine B assay; format: functional, cell-based; settings: HT-29, 48 h
M21 [7] = experiment: Antiproliferative activity against human M21 cells after 48 hrs by sulforhodamine B assay; format: functional, cell-based; settings: M21, 48 h
MCF7 = experiment: Antiproliferative activity against human MCF7 cells after 48 hrs by sulforhodamine B assay; format: functional, cell-based; settings: MCF7, 48 h
M21 [8] = experiment: Cell cycle arrest in human M21 cells assessed as accumulation at G0/G1 phase at 5 times IC50 after 24 hrs using propidium iodide staining by flow cytometric analysis (reference value: 61%); format: functional
M21 [9] = experiment: Cell cycle arrest in human M21 cells assessed as accumulation at S phase at 5 times IC50 after 24 hrs using propidium iodide staining by flow cytometric analysis (reference value: 30%); format: functional
M21 [10] = experiment: Cell cycle arrest in human M21 cells assessed as accumulation at G2/M phase at 5 times IC50 after 24 hrs using propidium iodide staining by flow cytometric analysis (reference value: 9%); format: functional
MDA-MB-231 [11] = experiment: Displacement of N,N'-ethylenebis(iodoacetamide) from colchicine-binding site of beta-tubulin in human MDA-MB-231 cells at 1000 times IC50 preincubated for after 2 hrs before N,N'-ethylenebis(iodoacetamide) addition measured after 1.5 hrs by chemiluminescence assay; format: cell-based
Procedure, shortened: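 EBI (100 μM final) added for 1.5 h at 37 °C; controls received 0.5% DMSO. Lysates (20 μg protein) run on 10% SDS-PAGE and blotted with anti-β-tubulin (TUB 2.1). β-tubulin–EBI adduct band detected by ECL.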

M21 [12] = experiment: Disruption of cytoskeleton microtubule structure of human M21 cells at 5 times IC50 after 16 hrs by indirect immunofluorescence assay; format: functional, cell-based
Procedure, shortened: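 Fixed in 3.7% formaldehyde, permeabilized with saponin, and stained with anti-β-tubulin (TUB 2.1), Alexa-488 secondary and DAPI. Microtubule structure scored by fluorescence microscopy.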

SMILES | IC50 (HT-29) | IC50 (MCF7) | IC50 (M21 [7]) | Activity (M21 [8]) | Activity (M21 [9]) | Activity (M21 [10]) | inhibition (MDA-MB-231 [11]) | Activity (M21 [12]) | other results
CC[C@]1(O)C[C@@H]2CN(CCc3c([nH]c4ccccc34)[C@@](C(=O)OC)(c3cc4c(cc3OC)N(C)[C@H]3[C@@](O)(C(=O)OC)[C@H](OC(C)=O)[C@]5(CC)C=CCN6CC[C@]43[C@@H]65)C2)C1 [VINBLASTINE] | – | – | – | – | – | – | – | – | IC50 (CHO): 17 nM; IC50 (K562): 0.36 nM; IC50 (L1210): 0.16 nM; IC50 [1]: 1.8 nM; IC50 [2]: 0.099 nM; IC50 (DU-145): 0.063 nM; IC50 (HT-1080): 0.099 nM; IC50 (MDA-MB-231 [3]): 0.12 nM; IC50 (SK-OV-3): 0.039 nM; IC50 (CCRF-CEM): 0.38 nM; IC50 (CHO-TAX 5-6 [4]): 6.9 nM; Ratio IC50 (CHO-TAX 5-6 [5]): 0.41; IC50 [6]: 600 nM; Ratio IC50 (CEM-VLB): 1579; IC50 (CHO-VV 3-2): 66 nM
O=C1NCCN1c1ccc(S(=O)(=O)Oc2ccccc2I)cc1 | 55 nM | 71 nM | 40 nM | 4% | 25% | 71% | Active | Active | –
COc1cc2c(c(OC)c1OC)-c1ccc(OC)c(=O)cc1[C@@H](NC(C)=O)CC2 [COLCHICINE] | – | – | – | – | – | – | – | – | IC50 (CHO): 220 nM; IC50 (K562): 6.8 nM; IC50 (L1210): 6.9 nM; IC50 [1]: 28 nM; IC50 [2]: 13 nM; IC50 (HT-1080): 1.1 nM; IC50 (MDA-MB-231 [3]): 2.9 nM; IC50 (SK-OV-3): 2.1 nM; IC50 (CCRF-CEM): 7.9 nM; IC50 (CHO-TAX 5-6 [4]): 140 nM; IC50 [6]: 360 nM; IC50 (CHO-VV 3-2): 620 nM
Cc1ccccc1OS(=O)(=O)c1ccc(N2CCNC2=O)cc1 | 33 nM | 30 nM | 26 nM | 11% | 15% | 74% | Active | Active | –
O=C1NCCN1c1ccc(S(=O)(=O)Oc2cccc([N+](=O)[O-])c2)cc1 | 100 nM | 60 nM | 48 nM | 56% | 13% | 31% | Active | Active | –
CC(=O)O[C@H]1C(=O)[C@@]2(C)[C@H]([C@H](OC(=O)c3ccccc3)[C@]3(O)C[C@H](OC(=O)[C@H](O)[C@@H](NC(=O)c4ccccc4)c4ccccc4)C(C)=C1C3(C)C)[C@]1(OC(C)=O)CO[C@@H]1C[C@@H]2O [PACLITAXEL] | – | – | – | – | – | – | – | – | IC50 (CHO): 170 nM; IC50 (K562): 0.71 nM; IC50 (L1210): 0.4 nM; IC50 [1]: 35 nM; IC50 [2]: 28 nM; IC50 (DU-145): 1.3 nM; IC50 (HT-1080): 0.15 nM; IC50 (SK-OV-3): 2.6 nM; IC50 (CCRF-CEM): 0.27 nM; IC50 (CHO-TAX 5-6 [4]): 520 nM; IC50 (CHO-VV 3-2): 140 nM
CCOc1ccccc1OS(=O)(=O)c1ccc(N2CCNC2=O)cc1 | 40 nM | 83 nM | 24 nM | 1% | 19% | 80% | Active | Active | –
Cc1cccc(OS(=O)(=O)c2ccc(N3CCNC3=O)cc2)c1C | 31 nM | 50 nM | 17 nM | 5% | 32% | 63% | Active | Active | –
CCCOc1ccc(OS(=O)(=O)c2ccc(N3CCNC3=O)cc2)cc1 | 110 nM | 140 nM | 96 nM | 0% | 6% | 94% | Active | Active | –
CCCc1ccccc1OS(=O)(=O)c1ccc(N2CCNC2=O)cc1 | 76 nM | 69 nM | 61 nM | 0% | 0% | 100% | Active | Active | –

The next lines start with results.

IC50 (HT-29) | IC50 (MCF7) | SMILES | IC50 (M21 [7]) | Activity (M21 [8]) | Activity (M21 [9]) | Activity (M21 [10]) | inhibition (MDA-MB-231 [11]) | Activity (M21 [12]) | other results
75 nM | 100 nM | O=C1NCCN1c1ccc(S(=O)(=O)Oc2ccc(F)c(F)c2)cc1 | 47 nM | 2% | 26% | 72% | Active | Active | –
36 nM | 47 nM | O=C1NCCN1c1ccc(S(=O)(=O)Oc2cc(F)cc(F)c2)cc1 | 15 nM | 12% | 29% | 59% | Active | Active | –
76 nM | 57 nM | Cc1cccc(OS(=O)(=O)c2ccc(N3CCNC3=O)cc2)c1 | 54 nM | 1% | 0% | 99% | Active | Active | –
70 nM | 100 nM | O=C1NCCN1c1ccc(S(=O)(=O)Oc2ccc3[nH]ccc3c2)cc1 | 65 nM | 19% | 17% | 64% | Active | Active | –
42 nM | 54 nM | O=C1NCCN1c1ccc(S(=O)(=O)Oc2cccc(F)c2)cc1 | 31 nM | 7% | 9% | 84% | Active | Active | –
29 nM | 34 nM | COc1cccc(OS(=O)(=O)c2ccc(N3CCNC3=O)cc2)c1 | 24 nM | 1% | 1% | 98% | Active | Active | –
41 nM | 55 nM | O=C1NCCN1c1ccc(S(=O)(=O)Oc2ccc(F)cc2F)cc1 | 35 nM | 2% | 26% | 72% | Active | Active | –
51 nM | 61 nM | O=C1NCCN1c1ccc(S(=O)(=O)Oc2ccccc2F)cc1 | 34 nM | 18% | 34% | 48% | Active | Active | –
42 nM | 66 nM | Cc1cc(C)c(OS(=O)(=O)c2ccc(N3CCNC3=O)cc2)cc1C | 41 nM | 1% | 20% | 79% | Active | Active | –
73 nM | 91 nM | O=C1NCCN1c1ccc(S(=O)(=O)Oc2cc(F)c(F)c(F)c2)cc1 | 43 nM | 4% | 31% | 65% | Active | Active | –
32 nM | 47 nM | Cc1cc(C)cc(OS(=O)(=O)c2ccc(N3CCNC3=O)cc2)c1 | 16 nM | 7% | 26% | 67% | Active | Active | –
